Measured values published in ChEMBL document CHEMBL1126689, “Novel heterocyclic analogues of the new potent class of calcium entry blockers: 1-[[4-(aminoalkoxy)phenyl]sulfonyl]indolizines” (J Med Chem, 1993).

Experiments:
[1] = Inhibitory concentration of [3H]- nitrendipine binding against guinea pig cerebral cortex membrane; format: functional, tissue-based, Cavia porcellus
Procedure, shortened: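 Guinea pig cerebral cortex membranes (washed pellets, stored in liquid nitrogen), 200 μg protein, incubated under sodium light for 90 min at 25 °C in 50 mmol Tris-HCl pH 7.4 with 0.5 nmol [3H]nitrendipine and various compound concentrations (DMSO). Filtration and scintillation counting; 1 μM nifedipine defined specific binding.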

Rattus norvegicus = species on record: Rattus norvegicus; assay: Inhibition of [Ca2+] induced contraction of K+ depolarized rat aorta by 50%; format: functional
Procedure, shortened: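 Spirally cut thoracic aorta strips from male Wistar rats were held in modified Krebs solution at 37 °C, gassed with 95% O2/5% CO2. Ca2+-induced contraction was measured after K+ depolarization. The value is the molar concentration blocking contraction by 50%, given as mean ± SE of 3–6 determinations.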

Cavia porcellus [2] = species on record: Cavia porcellus; assay: Stimulatory concentration of [3H]nitrendipine binding to L-type calcium channel of guinea pig cerebral cortex membrane at 10e-6 M; format: functional, tissue-based
Cavia porcellus [3] = species on record: Cavia porcellus; assay: Molar concentration needed to […] by 50% of maximal stimulation; format: functional
Cavia porcellus [4] = species on record: Cavia porcellus; assay: Inhibition of [3H]nitrendipine binding to L-type calcium channel of guinea pig cerebral cortex membrane at 10e-5 M; format: functional, tissue-based

Row | SMILES | IC50 [1] | IC50 (Rattus norvegicus) | Stimulation (Cavia porcellus [2]) | IC50 (Cavia porcellus [3]) | inhibition (Cavia porcellus [4])
1 | CCCCc1oc2ccccc2c1S(=O)(=O)c1ccc(OCCCN(C)CCc2ccc(OC)c(OC)c2)cc1 | 7.9 nM | 227 nM | – | – | –
2 | COc1ccc(CCN(C)CCCOc2ccc(S(=O)(=O)c3ccoc3C(C)C)cc2)cc1OC | – | 84.2 nM | – | – | –
3 | COc1ccc(CCN(C)CCCOc2ccc(S(=O)(=O)c3cc4ccccc4nc3C(C)C)cc2)cc1OC | 13.1 nM | 84.2 nM | – | – | –
4 | CCCCN(CCCC)CCCOc1ccc(S(=O)(=O)c2ccoc2C(C)C)cc1 | 186 nM | 119 nM | – | – | –
5 | CC(C)c1c(S(=O)(=O)c2ccc(OCCCNC(C)(C)C)cc2)c2ccccc2n1C | 116 nM | 99.3 nM | – | – | –
6 | CC(C)c1nn2ccccc2c1S(=O)(=O)c1ccc(OCCCNC(C)(C)C)cc1 | – | 168 nM | – | – | –
7 | COC(=O)C1=C(C)NC(C)=C(C(=O)OC)C1c1ccccc1[N+](=O)[O-] [NIFEDIPINE] | 2.5 nM | – | – | – | –
8 | COc1ccc(CCN(C)CCCOc2ccc(S(=O)(=O)c3c[nH]nc3C(C)C)cc2)cc1OC | – | 1720 nM | 38% | – | –
9 | COc1ccc(CCN(C)CCCC(C#N)(c2ccc(OC)c(OC)c2)C(C)C)cc1OC (stereo unspecified) | 38 nM | – | – | – | –
10 | CCCCN(CCCC)CCCOc1ccc(S(=O)(=O)c2c(C(C)C)[nH]c3ccccc23)cc1 | 110 nM | 55.1 nM | – | – | –
11 | COc1ccc(CCN(C)CCCOc2ccc(S(=O)(=O)c3c(C(C)C)cn4ccccc34)cc2)cc1OC [FANTOFARONE] | 0.61 nM | – | – | – | –
12 | COc1ccc([C@@H]2Sc3ccccc3N(CCN(C)C)C(=O)[C@@H]2OC(C)=O)cc1 [DILTIAZEM] | – | – | – | 59 nM | –
13 | CCCCN(CCCC)CCCOc1ccc(S(=O)(=O)c2cc3ccccc3nc2C(C)C)cc1 | 94 nM | 198 nM | – | – | –
14 | CC(C)c1occc1S(=O)(=O)c1ccc(OCCCNC(C)(C)C)cc1 | 244 nM | 235 nM | – | – | –
15 | CC(C)c1nc2ccccc2cc1S(=O)(=O)c1ccc(OCCCNC(C)(C)C)cc1 | 181 nM | 370 nM | – | – | –
16 | CCCCN(CCCC)CCCOc1ccc(S(=O)(=O)c2c[nH]nc2C(C)C)cc1 | – | 5060 nM | – | – | 6%

Other lines, results leading:

Row | IC50 [1] | IC50 (Rattus norvegicus) | Stimulation (Cavia porcellus [2]) | IC50 (Cavia porcellus [3]) | inhibition (Cavia porcellus [4]) | SMILES
17 | 1.1 nM | 4.3 nM | – | – | – | COc1ccc(CCN(C)CCCOc2ccc(S(=O)(=O)c3c(C(C)C)n(C)c4ccccc34)cc2)cc1OC
18 | 5.2 nM | 50.8 nM | – | – | – | CCCc1oc2ccccc2c1S(=O)(=O)c1ccc(OCCCN(C)CCc2ccc(OC)c(OC)c2)cc1
19 | 0.59 nM | 5.8 nM | – | – | – | COc1cc(CCN(C)CCCOc2ccc(S(=O)(=O)c3c(C(C)C)oc4ccccc34)cc2)cc(OC)c1OC
20 | 0.22 nM | 5.9 nM | – | – | – | COc1ccc(CCN(C)CCCOc2ccc(S(=O)(=O)c3c(C(C)C)cc4ccccn34)cc2)cc1OC
21 | 2.6 nM | 18.8 nM | – | – | – | COc1ccc(CCN(C)CCCOc2ccc(S(=O)(=O)c3c(C(C)C)nn4ccccc34)cc2)cc1OC
22 | 0.65 nM | 20.2 nM | – | – | – | COc1ccc(CCN(C)CCCOc2ccc(S(=O)(=O)c3c(C(C)C)oc4ccccc34)cc2)cc1OC
23 | – | 31.1 nM | – | – | – | CCCCN(CCCC)CCCOc1ccc(S(=O)(=O)c2c(C(C)C)nn3ccccc23)cc1
24 | 0.28 nM | 1.9 nM | – | – | – | COc1cc(CCN(C)CCCOc2ccc(S(=O)(=O)c3c(C(C)C)c4ccccc4n3C)cc2)cc(OC)c1OC
25 | 1.9 nM | 14.3 nM | – | – | – | COc1ccc(CN(C)CCCOc2ccc(S(=O)(=O)c3c(C(C)C)oc4ccccc34)cc2)cc1OC
26 | 1 nM | 3.7 nM | – | – | – | COc1ccc(CN(C)CCCOc2ccc(S(=O)(=O)c3c(C(C)C)n(C)c4ccccc34)cc2)cc1OC
27 | 11 nM | 24.1 nM | – | – | – | CCCCN(CCCC)CCCOc1ccc(S(=O)(=O)c2c(C(C)C)n(C)c3ccccc23)cc1
28 | 1.6 nM | 17.1 nM | – | – | – | COc1ccc(CCNCCCOc2ccc(S(=O)(=O)c3c(C(C)C)oc4ccccc34)cc2)cc1OC
29 | 12 nM | 32.9 nM | – | – | – | CC(C)c1cc2ccccn2c1S(=O)(=O)c1ccc(OCCCNC(C)(C)C)cc1
30 | 0.072 nM | 3.7 nM | – | – | – | COc1ccc(CCN(C)CCCOc2ccc(S(=O)(=O)c3c(C(C)C)c4ccccc4n3C)cc2)cc1OC
31 | 0.093 nM | 16.4 nM | – | – | – | COc1cc(CCN(C)CCCOc2ccc(S(=O)(=O)c3c(C(C)C)c4ccccc4n3C)cc2)cc(OC)c1
32 | 0.99 nM | 13.3 nM | – | – | – | CCCCN(CCCC)CCCOc1ccc(S(=O)(=O)c2c(C(C)C)cc3ccccn23)cc1
33 | 10.9 nM | 19.1 nM | – | – | – | COc1ccc(CCN(C)CCCOc2ccc(S(=O)(=O)c3c(C(C)C)[nH]c4ccccc34)cc2)cc1OC
34 | 2.2 nM | 37.5 nM | – | – | – | COc1ccc(CCN(C)CCCOc2ccc(S(=O)(=O)c3[nH]c4ccccc4c3C(C)C)cc2)cc1OC
